Tests used:
Canis familiaris [1] = test: Inhibition of coronary artery occlusion (mean area under flow time curve) in anesthetized dog at 0.01 mg/kg; format: functional; details: Canis lupus familiaris
How it was run: (§1)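 Modified Folts-type coronary stenosis-occlusion model of large-vessel thrombosis; read-out mean area under flow-time curve (% seconds) compared with vehicle-treated animals, as percent inhibition of thrombus formation. Five animals.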

Canis familiaris [2] = test: Inhibition of coronary artery occlusion (mean area under flow time curve) in anesthetized dog at 0.03 mg/kg; format: functional; details: Canis lupus familiaris; how it was run: as §1
Canis familiaris [3] = test: Inhibition of coronary artery occlusion (mean area under flow time curve) in anesthetized dog at 0.1 mg/kg; format: functional; details: Canis lupus familiaris; how it was run: as §1
Phosphodiesterase 3 [4] = biological target: T1, Phosphodiesterase 3 (Homo sapiens, UniProt Q14432+Q13370); test: Inhibition of human platelet PDE by inhibiting cyclic Adenosine monophosphate (cAMP) hydrolysis
[5] = biological target: cGMP-dependent 3',5'-cyclic phosphodiesterase (Homo sapiens, UniProt O00408); test: Inhibition of human platelet PDE by inhibiting cyclic Guanosine monophosphate (cGMP) hydrolysis
cGMP-dependent 3',5'-cyclic phosphodiesterase, sequence (O00408 whole entry): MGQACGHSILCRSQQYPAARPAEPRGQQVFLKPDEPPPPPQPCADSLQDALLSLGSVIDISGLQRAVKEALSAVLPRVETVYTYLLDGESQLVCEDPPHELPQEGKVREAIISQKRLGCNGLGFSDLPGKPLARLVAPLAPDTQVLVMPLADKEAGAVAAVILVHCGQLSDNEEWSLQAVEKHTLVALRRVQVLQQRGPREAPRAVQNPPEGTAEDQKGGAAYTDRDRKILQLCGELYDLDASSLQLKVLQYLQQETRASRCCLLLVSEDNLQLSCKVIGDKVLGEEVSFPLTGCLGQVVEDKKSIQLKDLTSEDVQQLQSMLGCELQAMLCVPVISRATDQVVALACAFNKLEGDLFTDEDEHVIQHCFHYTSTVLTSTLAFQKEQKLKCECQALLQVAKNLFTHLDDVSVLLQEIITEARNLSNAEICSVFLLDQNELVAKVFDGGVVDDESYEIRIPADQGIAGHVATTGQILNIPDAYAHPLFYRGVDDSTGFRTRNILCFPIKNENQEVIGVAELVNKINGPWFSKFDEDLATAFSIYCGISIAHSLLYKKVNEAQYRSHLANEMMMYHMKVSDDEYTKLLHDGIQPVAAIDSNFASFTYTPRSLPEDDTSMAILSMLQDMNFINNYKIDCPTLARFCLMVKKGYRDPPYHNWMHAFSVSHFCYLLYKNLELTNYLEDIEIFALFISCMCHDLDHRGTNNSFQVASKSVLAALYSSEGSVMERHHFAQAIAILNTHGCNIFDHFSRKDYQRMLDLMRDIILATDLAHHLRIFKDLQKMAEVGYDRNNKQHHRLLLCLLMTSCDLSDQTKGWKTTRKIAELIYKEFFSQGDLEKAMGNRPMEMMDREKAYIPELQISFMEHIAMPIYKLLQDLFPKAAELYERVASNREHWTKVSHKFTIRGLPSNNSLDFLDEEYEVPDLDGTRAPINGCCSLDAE

Oryctolagus cuniculus [6] = species: Oryctolagus cuniculus; test: Inhibition of platelet aggregation using collagen as activating agent in rabbit platelet rich plasma (PRP); format: functional
How it was run: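 Rabbit platelet-rich plasma, aggregation triggered by ADP or collagen after 3 min preincubation of PRP with drug. Single or duplicate determinations, reference agent included.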

Oryctolagus cuniculus [7] = test: Inhibition of thrombus formation (mean thrombus area) in conscious rabbits at 0.3 mg/kg; format: functional; details: values are per cent of control
How it was run: (§2)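 Conscious rabbit ear biolaser model: ruby laser induces microvascular thrombi. Predose mean thrombus area from 10 vessels, then compound given orally as suspension in H2O/Tween 20 and 10 trials repeated 2 h later in the same rabbit; percent inhibition versus predose. At least three rabbits.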

Oryctolagus cuniculus [8] = test: Inhibition of thrombus formation (mean thrombus area) in conscious rabbits at 1.0 mg/kg; format: functional; details: values are per cent of control; how it was run: as §2
Oryctolagus cuniculus [9] = test: Inhibition of thrombus formation (mean thrombus area) in conscious rabbits at 3.0 mg/kg; format: functional; details: values are per cent of control; how it was run: as §2
Rattus norvegicus [10] = species: Rattus norvegicus; test: Oral efficacy in rats using the ex vivo aggregatory protocol; format: functional
How it was run: (§3)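 Rats given compound orally, then ADP-induced platelet aggregation measured ex vivo.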

Rattus norvegicus [11] = test: Percent inhibition of oral efficacy in rats using the ex vivo aggregatory protocol at 10 mg/kg; format: functional; how it was run: as §3
Canis familiaris [12] = test: Inhibition of coronary artery occlusion (mean area under flow time curve) in anesthetized dog at 0.3 mg/kg; format: functional; details: Canis lupus familiaris; how it was run: as §1
Oryctolagus cuniculus [13] = test: Inhibition of thrombus formation (mean thrombus area) in conscious rabbits at 10.0 mg/kg; format: functional; details: values are per cent of control; how it was run: as §2
Phosphodiesterase 3 [14] = biological target: T1, Phosphodiesterase 3; test: Inhibition of human platelet PDE cAMP hydrolysis
[15] = Inhibition of human platelet c-AMP phosphodiesterase hydrolysis of cAMP
Mustela putorius furo [16] = test: Change in heart rate (HR)in anesthetized ferrets by intraduodenal dose at 0.3 mg/kg; format: functional; details: dose 3 mg/kg, in the assay text read “3 mg/kg” for “0.3 mg/kg”
How it was run: (§4)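 Anesthetized ferrets dosed intraduodenally; heart rate, mean arterial blood pressure and right ventricular contractile force monitored as dose-dependent changes, reported as maximum change (%). Averages from at least three separate experiments.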

Mustela putorius furo [17] = test: Change in mean arterial blood pressure (MABP) in anesthetized ferrets by intraduodenal dose at 0.3 mg/kg; format: functional, Artery; details: dose 3 mg/kg, in the assay text read “3 mg/kg” for “0.3 mg/kg”; how it was run: as §4
Mustela putorius furo [18] = test: Change in mean arterial blood pressure (MABP) in anesthetized ferrets by intraduodenal dose at 3 mg/kg; format: functional, Artery; details: dose 10 mg/kg, in the assay text read “10 mg/kg” for “3 mg/kg”; how it was run: as §4
Mustela putorius furo [19] = test: Change in right ventricular contractile force (RCVF) in anesthetized ferrets by intraduodenal dose at 0.3 mg/kg; format: functional; details: Heart right ventricle, dose 3 mg/kg, in the assay text read “3 mg/kg” for “0.3 mg/kg”; how it was run: as §4
Mustela putorius furo [20] = test: Change in heart rate (HR)in anesthetized ferrets by intraduodenal dose at 10 mg/kg
Mustela putorius furo [21] = test: Change in right ventricular contractile force (RCVF) in anesthetized ferrets by intraduodenal dose at 10 mg/kg; details: Heart right ventricle
Oryctolagus cuniculus [22] = species: Oryctolagus cuniculus; test: Inhibition of ADP-induced platelet aggregation in rabbit platelet rich plasma (PRP); format: functional
How it was run: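 Rabbit platelet-rich plasma, aggregation triggered by ADP or collagen after 3 min preincubation of PRP with drug. […] Single or duplicate determinations, reference agent included.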

Compound	IC50 (Phosphodiesterase 3 [4]) [nM]	IC50 [5] [nM]	EC50 (Oryctolagus cuniculus [6]) [nM]	ED50 (Rattus norvegicus [10]) [mg/kg]	inhibition in vivo at 10 mg/kg (Rattus norvegicus [11]) [%]	further results
O=C(O)COc1ccc2[nH]c3nc(O)nc-3cc2c1	70	50000	760	< 10	61	–
O=C(CCCOc1ccc2[nH]c3nc(O)nc-3cc2c1)N1CCCCC1	20	> 100000	–	< 10	57	–
O=C1CN2Cc3c(ccc(Cl)c3Cl)N=C2N1 [ANAGRELIDE]	–	–	–	–	–	inhibition in vivo at 0.3 mg/kg (Canis familiaris [12]): 117%; inhibition in vivo at 0.03 mg/kg (Canis familiaris [2]): 72%; inhibition in vivo at 0.1 mg/kg (Canis familiaris [3]): 106%; response, % of control at 1 mg/kg (Oryctolagus cuniculus [8]): 98%; response, % of control at 10 mg/kg (Oryctolagus cuniculus [13]): 49%; response, % of control at 3 mg/kg (Oryctolagus cuniculus [9]): 68%
OCCCCOc1ccc2[nH]c3nc(O)nc-3cc2c1	6	20000	33	> 10	47	–
CC(C)OC(=O)CCCOc1ccc2[nH]c3nc(O)nc-3cc2c1	300	–	21	> 10	24	–
CCOC(=O)/C=C/c1ccc2[nH]c3nc(O)nc-3cc2c1	–	–	280	–	–	IC50 [15]: 1000 nM
O=c1[nH]c2cc3cc(OCCCCS(=O)(=O)c4ccccc4)ccc3nc2[nH]1	1	> 100000	–	–	–	inhibition in vivo at 0.03 mg/kg (Canis familiaris [2]): 115%; HR (Mustela putorius furo [16]): 13%; MABP (Mustela putorius furo [17]): -9%; MABP (Mustela putorius furo [18]): -11%; RVCF (Mustela putorius furo [19]): 16%; response, % of control at 0.3 mg/kg (Oryctolagus cuniculus [7]): 137%; response, % of control at 1 mg/kg (Oryctolagus cuniculus [8]): 74%; response, % of control at 3 mg/kg (Oryctolagus cuniculus [9]): 62%; HR (Mustela putorius furo [20]): 31%; RVCF (Mustela putorius furo [21]): 39%
COC(=O)CCCCc1ccc2[nH]c3nc(O)nc-3cc2c1	900	–	270	> 10	29	–
CN(C)C(=O)CCCOc1ccc2[nH]c3nc(O)nc-3cc2c1	40	–	950	> 10	–	EC50 (Oryctolagus cuniculus [22]): 4770 nM
CN(C(=O)CCCOc1ccc2nc3[nH]c(=O)[nH]c3cc2c1)C1CCCCC1	2	6000	2	2.9	–	inhibition in vivo at 0.3 mg/kg (Canis familiaris [12]): > 120%; inhibition in vivo at 0.03 mg/kg (Canis familiaris [2]): 115%; response, % of control at 0.3 mg/kg (Oryctolagus cuniculus [7]): 97%; response, % of control at 1 mg/kg (Oryctolagus cuniculus [8]): 65%
COC(=O)/C=C/C=C/c1ccc2[nH]c3nc(O)nc-3cc2c1	–	–	670	10	–	IC50 [15]: 90 nM
OCCCCCc1ccc2[nH]c3nc(O)nc-3cc2c1	100	–	220	> 10	26	–

Second part, led by results:

IC50 (Phosphodiesterase 3 [4]) [nM]	IC50 [5] [nM]	EC50 (Oryctolagus cuniculus [6]) [nM]	Compound	ED50 (Rattus norvegicus [10]) [mg/kg]	inhibition in vivo at 10 mg/kg (Rattus norvegicus [11]) [%]	further results
400	> 100000	20	COC(=O)CCCOc1ccc2nc3[nH]c(=O)[nH]c3cc2c1	–	–	inhibition in vivo at 0.01 mg/kg (Canis familiaris [1]): 78%; inhibition in vivo at 0.03 mg/kg (Canis familiaris [2]): 109%; inhibition in vivo at 0.1 mg/kg (Canis familiaris [3]): 120%; response, % of control at 0.3 mg/kg (Oryctolagus cuniculus [7]): 145%; response, % of control at 1 mg/kg (Oryctolagus cuniculus [8]): 74%; response, % of control at 3 mg/kg (Oryctolagus cuniculus [9]): 78%
–	30000	–	O=C(O)CCCOc1ccc2[nH]c3nc(O)nc-3cc2c1	–	–	inhibition in vivo at 0.01 mg/kg (Canis familiaris [1]): 89%; inhibition in vivo at 0.03 mg/kg (Canis familiaris [2]): 115%; inhibition in vivo at 0.1 mg/kg (Canis familiaris [3]): 111%; response, % of control at 0.3 mg/kg (Oryctolagus cuniculus [7]): 144%; response, % of control at 1 mg/kg (Oryctolagus cuniculus [8]): 70%; response, % of control at 3 mg/kg (Oryctolagus cuniculus [9]): 65%
–	> 100000	20	Cn1c(O)nc2nc3ccc(OCCCC(=O)NC4CCCCC4)cc3cc21	–	–	IC50 (Phosphodiesterase 3 [14]): 700 nM
600	10000	–	CN(C(=O)CCCCOc1ccc2nc3nc(O)n(C)c3cc2c1)C1CCCCCC1	> 10	43	–
1000	–	100	Cn1c(O)nc2cc3cc(OCCCC(=O)O)ccc3nc21	< 10	59	–
100	–	130	CN(C(=O)CCCOc1ccc2nc3c(cc2c1)nc(O)n3C)C1CCCCC1	< 10	68	–
